Results published in ChEMBL document CHEMBL1135768, “Design, synthesis, and SAR of tachykinin antagonists: modulation of balance in NK(1)/NK(2) receptor antagonist activity” (J Med Chem, 2002).

What was measured:
[1] = Bioavailability in dog (dose 1-10 uM/kg i.v.); type: ADME, organism-based, Canis lupus familiaris; conditions: in vivo, iv
Summary of the method: (§1)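 Compound given to rat (n = 3) or dog (n = 1) by iv bolus at 1–10 μmol/kg, or orally at 10–100 μmol/kg, as a solution in 75% poly(ethylene glycol) 400 in normal saline.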

[2] = Bioavailability in rat (dose 1-10 uM/kg i.v.); type: ADME, organism-based; conditions: in vivo, iv; summary of the method: as §1
[3] = biological target: T1, Neuromedin-K receptor (Homo sapiens, UniProt P29371); assay: Inhibition of binding of [125I]MPNI to human Tachykinin receptor 3 (NK3) expressed in mouse erythroleukemia cells; type: cell-based
T1 sequence (P29371 whole entry): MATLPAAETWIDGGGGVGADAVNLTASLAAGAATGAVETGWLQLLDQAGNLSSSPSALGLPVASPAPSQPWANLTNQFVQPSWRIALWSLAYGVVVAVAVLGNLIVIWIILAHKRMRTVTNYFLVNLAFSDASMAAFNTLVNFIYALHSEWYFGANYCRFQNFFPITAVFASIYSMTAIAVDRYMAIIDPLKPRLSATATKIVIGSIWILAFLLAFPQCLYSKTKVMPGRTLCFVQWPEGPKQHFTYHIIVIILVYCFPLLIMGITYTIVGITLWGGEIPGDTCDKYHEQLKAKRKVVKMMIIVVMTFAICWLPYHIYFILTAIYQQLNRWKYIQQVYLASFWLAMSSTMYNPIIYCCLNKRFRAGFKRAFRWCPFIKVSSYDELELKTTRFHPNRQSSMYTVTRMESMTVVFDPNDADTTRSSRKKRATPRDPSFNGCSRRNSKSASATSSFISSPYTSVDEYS

[4] = biological target: Substance-P receptor (Cavia porcellus) (UniProt P30547); assay: In vivo binding affinity towards Tachykinin receptor 1 after oral administration in presence of agonist ASMSP in guinea pig pulmonary tissue in lung plasma extravation assay; type: organism-based
Summary of the method: (§2)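 Guinea pig lung plasma extravasation model. Antagonist dosed orally; NK1-selective agonist ASMSP challenge 2 h postdose. Single ED50 calculated from dose response in three to six animals per dose over 4–5 dose levels, doses staggered across several days.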

[5] = biological target: T2, Substance-K receptor (Oryctolagus cuniculus) (UniProt P79218); assay: Tested for the binding affinity towards tachykinin receptor 2 (NK2) in rabbit pulmonary artery tissue
T2 sequence (whole entry): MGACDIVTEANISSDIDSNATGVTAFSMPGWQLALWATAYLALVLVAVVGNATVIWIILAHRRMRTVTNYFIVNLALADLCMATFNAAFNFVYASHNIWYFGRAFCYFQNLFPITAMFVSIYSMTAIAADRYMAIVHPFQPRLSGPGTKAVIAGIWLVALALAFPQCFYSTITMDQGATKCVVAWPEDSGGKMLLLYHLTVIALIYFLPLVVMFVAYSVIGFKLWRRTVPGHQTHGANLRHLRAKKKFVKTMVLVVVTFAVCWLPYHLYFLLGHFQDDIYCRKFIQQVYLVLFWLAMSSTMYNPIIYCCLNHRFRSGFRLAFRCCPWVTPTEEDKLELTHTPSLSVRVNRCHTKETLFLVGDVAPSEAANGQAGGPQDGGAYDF

[6] = biological target: T3, Substance-K receptor (Homo sapiens, UniProt P21452); assay: Inhibition of binding of [3H]NKA to human Tachykinin receptor 2 (NK2) in mouse erythroleukemia cells
T3 sequence (P21452 whole entry): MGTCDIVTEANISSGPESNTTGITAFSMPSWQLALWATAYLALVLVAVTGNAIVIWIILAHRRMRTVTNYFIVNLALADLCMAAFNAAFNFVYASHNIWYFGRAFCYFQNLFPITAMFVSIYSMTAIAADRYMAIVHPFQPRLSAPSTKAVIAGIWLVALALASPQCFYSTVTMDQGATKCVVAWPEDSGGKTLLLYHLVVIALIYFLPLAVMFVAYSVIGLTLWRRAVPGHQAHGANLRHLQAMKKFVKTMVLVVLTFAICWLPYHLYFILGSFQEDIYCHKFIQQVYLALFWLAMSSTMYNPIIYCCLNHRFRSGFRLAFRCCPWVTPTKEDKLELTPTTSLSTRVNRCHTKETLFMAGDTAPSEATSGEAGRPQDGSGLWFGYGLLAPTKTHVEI

[7] = biological target: Substance-P receptor (Homo sapiens, UniProt P25103); assay: Inhibition of binding of [3H]SP to Tachykinin receptor 1 of human tachykinin receptor expressed in mouse erythroleukemia cells; type: cell-based
[8] = biological target: T4, Substance-K receptor (Cavia porcellus) (UniProt Q64077); assay: In vivo binding affinity towards Tachykinin receptor 2 (NK2) after oral administration in presence of agonist BANK in guinea pig pulmonary tissue in pulmonary mechanics assay
T4 sequence (whole entry): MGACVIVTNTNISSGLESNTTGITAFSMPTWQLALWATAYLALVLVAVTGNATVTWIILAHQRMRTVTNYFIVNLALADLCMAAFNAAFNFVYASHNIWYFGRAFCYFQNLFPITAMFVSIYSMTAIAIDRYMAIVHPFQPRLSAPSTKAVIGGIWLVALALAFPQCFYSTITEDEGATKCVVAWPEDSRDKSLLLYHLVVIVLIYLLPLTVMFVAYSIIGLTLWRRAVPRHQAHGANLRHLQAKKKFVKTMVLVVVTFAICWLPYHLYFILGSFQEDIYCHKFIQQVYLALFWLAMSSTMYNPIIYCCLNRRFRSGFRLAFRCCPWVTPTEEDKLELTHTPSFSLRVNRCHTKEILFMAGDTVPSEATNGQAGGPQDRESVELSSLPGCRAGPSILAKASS

[9] = biological target: Substance-P receptor (Cavia porcellus) (UniProt P30547); assay: Effective dose concentration required for In vivo binding affinity towards Tachykinin receptor 1 after oral administration in presence of agonist ASMSP in guinea pig pulmonary tissue in lung plasma extravation assay; type: organism-based; summary of the method: as §2
[10] = biological target: T3, Substance-K receptor; assay: Inhibition of binding of [3H]NKA to human Tachykinin receptor 2 (NK2) expressed in mouse erythroleukemia cells; type: cell-based
[11] = biological target: T4, Substance-K receptor (Cavia porcellus); assay: Effective dose concentration required for In vivo binding affinity towards Tachykinin receptor 2 (NK2) receptor after oral administration in presence of agonist BANK in guinea pig pulmonary tissue in pulmonary mechanics assay
[12] = tested on: Substance-P receptor (Oryctolagus cuniculus); assay: Tested for the binding affinity towards tachykinin receptor 1 (NK1) in rabbit pulmonary artery tissue
[13] = biological target: Substance-P receptor (Cavia porcellus) (UniProt P30547); assay: In vivo potency as dose ratio (ED50 ratio for Tachykinin receptor 1 in presence and absence of antagonist) in guinea pig PMM after oral administration at a dose 30 uM/Kg
[14] = biological target: T4, Substance-K receptor (Cavia porcellus); assay: In vivo potency as dose ratio (ED50 ratio for Tachykinin receptor 2 (NK2) in presence and absence of antagonist) in guinea pig PMM after oral administration at a dose 30 uM/Kg
[15] = biological target: Substance-P receptor (Cavia porcellus) (UniProt P30547); assay: In vivo potency as dose ratio (ED50 ratio for Tachykinin receptor 1 in presence and absence of antagonist) in guinea pig PMM after intravenous administration at a dose 10 uM/Kg
[16] = biological target: T4, Substance-K receptor (Cavia porcellus); assay: In vivo potency as dose ratio (ED50 ratio for Tachykinin receptor 2 (NK2) in presence and absence of antagonist) in guinea pig PMM after intravenous administration at a dose 10 uM/Kg
[17] = biological target: T4, Substance-K receptor (Cavia porcellus); assay: In vivo binding affinity towards Tachykinin receptor 2 (NK2) receptor after oral administration in presence of agonist BANK in guinea pig pulmonary tissue in pulmonary mechanics assay

Sequence of Substance-P receptor (P25103 whole entry): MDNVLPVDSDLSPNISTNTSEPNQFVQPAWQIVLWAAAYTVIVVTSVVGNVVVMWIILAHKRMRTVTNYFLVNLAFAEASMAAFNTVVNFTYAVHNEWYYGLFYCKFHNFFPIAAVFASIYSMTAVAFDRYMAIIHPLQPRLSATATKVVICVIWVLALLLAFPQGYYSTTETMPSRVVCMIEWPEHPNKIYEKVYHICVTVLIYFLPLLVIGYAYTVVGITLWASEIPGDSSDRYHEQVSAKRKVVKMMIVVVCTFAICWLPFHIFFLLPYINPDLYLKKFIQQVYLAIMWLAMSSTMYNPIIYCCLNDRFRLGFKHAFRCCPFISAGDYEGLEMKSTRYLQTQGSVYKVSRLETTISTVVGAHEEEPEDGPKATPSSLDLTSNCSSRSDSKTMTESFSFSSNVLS
Sequence of Substance-P receptor (Cavia porcellus) (P30547 whole entry): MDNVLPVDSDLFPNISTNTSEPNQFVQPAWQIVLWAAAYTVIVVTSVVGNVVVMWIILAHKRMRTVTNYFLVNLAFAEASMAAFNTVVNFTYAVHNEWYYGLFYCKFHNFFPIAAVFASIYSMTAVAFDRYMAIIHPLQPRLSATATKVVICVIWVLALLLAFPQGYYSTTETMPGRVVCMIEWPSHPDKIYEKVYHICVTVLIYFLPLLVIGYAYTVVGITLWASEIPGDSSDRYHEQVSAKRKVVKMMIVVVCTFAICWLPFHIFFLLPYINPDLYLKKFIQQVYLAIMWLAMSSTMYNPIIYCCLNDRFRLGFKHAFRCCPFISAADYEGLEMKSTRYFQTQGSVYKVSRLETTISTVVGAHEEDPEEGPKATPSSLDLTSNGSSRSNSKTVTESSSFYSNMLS

SMILES | bioavailability [1] [%] | bioavailability [2] [%] | Ki [3] [pM] | ED50 [4] [µmol/kg] | pKB [5] | Ki [6] [pM] | Ki [7] [pM] | ED50 [8] [µmol/kg] | ED50 [9] [µmol/kg] | Ki [10] [pM] | ED50 [11] [µmol/kg] | pKB [12] | dose ratio [13] | dose ratio [14] | dose ratio [15] | dose ratio [16] | ED50 [17] [µmol/kg]
COc1ccc(C2CCN(CC[C@H](CN(C)C(=O)c3cc(C#N)cc4ccccc34)c3ccc(Cl)c(Cl)c3)CC2)c([S@+](C)[O-])c1 | 18 | 7 | 39000 | 1 | 8.7 | 340 | 140 | 3 | – | – | – | – | – | – | – | – | –
CN(C[C@@H](CCN1CCC(c2ccccc2[S@+](C)[O-])CC1)c1ccc(Cl)c(Cl)c1)C(=O)c1cc(C#N)cc2ccccc12 | 18 | 9 | – | – | 8.26 | – | 120 | – | 0.6 | 640 | 13 | – | – | – | – | – | –
CNC(=O)C1(N2CCCCC2=O)CCN(CC[C@H](CN(C)C(=O)c2c(OC)c(C#N)cc3ccccc23)c2ccc(Cl)c(Cl)c2)CC1 | – | – | 9400 | 0.5 | 8.2 | – | 270 | – | – | 35000 | – | 8.7 | 50 | 49 | 384 | 155 | 9.3
